The text below walks through data of ChEMBL document CHEMBL1153525, “Adenosine A2A receptor-antagonist/dopamine D2 receptor-agonist bivalent ligands as pharmacological tools to detect A2A-D2 receptor heteromers” (J Med Chem, 2009).

Test [1] concerns the target D(2) dopamine receptor (Homo sapiens) (UniProt P14416). Nature of the test: Agonist activity at human D2R receptor expressed In HEK293 cells assessed as decrease in forskolin-induced cAMP level at 10 uM. Format: functional, cell-based. On the set-up: scale not given: the % may be the effect or the level left. The method in brief: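 HEK-293 cells transiently transfected with human D2R (long isoform) were kept 16 h in serum-free medium, then used 48 h after transfection. Cells were preincubated 10 min at 37 °C with 50 μM zardaverine in serum-free medium with 10 mM MgCl2. Test ligand at 10 μM was added, then 10 μM forskolin for 15 min. Cells were extracted with HClO4 and cAMP was measured by [3H]cAMP assay, as % of forskolin-induced level; three independent experiments.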

The nature of test [2]: Displacement of [3H]YM09151-2 from D2R (long isoform) dimer in lamb striatum membrane low affinity macroscopic equilibrium dissociation constant by scintillation counting. The test is classed as cell membranes, Ovis aries. The method in brief:
(§1)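 Lamb striatal membranes (0.3-0.5 mg protein/mL) were incubated 2 h at 25 °C in 50 mM Tris-HCl pH 7.4 with 10 mM MgCl2 and 2 U/mL ADA. Radioligand was 2.1 nM [3H]ZM241385 (A2AR) or 0.9 nM [3H]YM09151-2 (D2R), against 11 competitor concentrations from 0.1 nM to 50 μM in triplicate. Nonspecific binding used 50 μM unlabeled radioligand. After GF/C filtration, counts were fitted to a two-state dimer model for KDB1 and KDB2; three experiments.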

Test [3] deals with Adenosine A2A receptor (Homo sapiens) (UniProt P29274). Nature of the test: Agonist activity at human A2aR expressed in HEK293 cells assessed as cAMP accumulation at 10 uM.
Target sequence in this assay (P29274 whole entry, canonical isoform): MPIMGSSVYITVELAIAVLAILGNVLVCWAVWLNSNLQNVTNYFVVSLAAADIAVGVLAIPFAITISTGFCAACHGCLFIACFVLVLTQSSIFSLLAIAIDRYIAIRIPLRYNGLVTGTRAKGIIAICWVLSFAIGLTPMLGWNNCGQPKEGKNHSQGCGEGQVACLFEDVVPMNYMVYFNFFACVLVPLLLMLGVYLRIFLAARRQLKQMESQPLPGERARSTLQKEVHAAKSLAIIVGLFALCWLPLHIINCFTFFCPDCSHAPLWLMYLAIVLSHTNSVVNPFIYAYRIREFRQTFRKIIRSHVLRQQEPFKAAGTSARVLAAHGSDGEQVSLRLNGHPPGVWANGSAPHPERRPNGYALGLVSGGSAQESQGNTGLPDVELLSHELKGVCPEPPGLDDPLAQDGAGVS
Test [4] is described as follows: Displacement of [3H]ZM241385 from A2aR dimer in lamb striatum membrane assessed as high affinity macroscopic equilibrium dissociation constant by scintillation counting. The test is classed as cell membranes, Ovis aries. The method in brief: as §1
Test [5] deals with Adenosine A2A receptor (Homo sapiens) (UniProt P29274). Nature of the test: Displacement of [3H]ZM241385 from human A2aR/D2R (long isoform) heteromer expressed in mouse Ltk cells by scintillation counting. Format: cell-based. The method, boiled down:
(§2)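 Mouse Ltk fibroblasts were transiently transfected with human A2AR, human D2R (long isoform) or both, and membranes were prepared 48 h later. Membranes were incubated 2 h at 25 °C in 50 mM Tris-HCl pH 7.4 with 10 mM MgCl2 and 2 U/mL ADA, plus 2.1 nM [3H]ZM241385 or 1.9 nM [3H]YM09151-2 and 1 μM test compound. Bound ligand was counted after filtration and expressed as % of specific binding without displacer; three independent experiments.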
Target sequence in this assay (P29274 whole entry, canonical isoform): as above

For test [6], the system named is Dopamine D2 receptor (Homo sapiens). Nature of the test: Displacement of [3H]YM09151-2 from human A2aR/D2R (long isoform) heteromer expressed in mouse Ltk cells by scintillation counting.
Test [7] addresses D(2) dopamine receptor (Homo sapiens) (UniProt P14416). Nature of the test: Displacement of [3H]YM09151-2 from human D2R expressed in mouse Ltk cells by scintillation counting relative to control. The test is classed as cell-based. The method, boiled down:
as §2

Test [8] has as its target Adenosine A2A receptor (Homo sapiens) (UniProt P29274). Put plainly: Displacement of [3H]ZM241385 from human A2AR expressed in mouse Ltk cells at 1 uM by scintillation counting relative to control.
Target sequence in this assay (P29274 whole entry, looked up, canonical isoform): as the sequence (P29274 whole entry, canonical isoform) above
For test [9] the target is unchanged. Put plainly: Antagonist activity at human A2aR expressed in HEK293 cells assessed as inhibition of CGS-21680-induced cAMP production at 10 uM. The test is classed as functional, cell-based. The method, boiled down:
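Human A2AR was transiently expressed in HEK-293 cells, which were held 16 h serum-free with 1.5 U/mL ADA and used 48 h post-transfection. Cells were preincubated 10 min at 37 °C with 50 μM zardaverine, 10 mM MgCl2 and 1.5 U/mL ADA. Ligand at 10 μM was given alone, or 10 min before 200 nM CGS 21680 (10-15 min). cAMP was measured by [3H]cAMP assay, as % of CGS 21680 response; three independent experiments.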
Target sequence in this assay (P29274 whole entry, canonical isoform): as above

For test [10] the target is unchanged. Nature of the test: Displacement of [3H]ZM241385 from human A2aR expressed in mouse Ltk cells at 1 uM by scintillation counting relative to control. Format: cell-based. The method, boiled down:
as §2
Target sequence in this assay (P29274 whole entry, canonical isoform): as above

Test [11] shares this target. Put plainly: Displacement of [3H]ZM241385 from human A2aR/D2R (long isoform) coexpressed in mouse Ltk cells by scintillation counting. Format: cell-based. The method, boiled down:
as §2
Target sequence in this assay (P29274 whole entry, canonical isoform): as above

Test [12] can be described thus: Displacement of [3H]YM09151-2 from D2R (long isoform) dimer in lamb striatum membrane high affinity macroscopic equilibrium dissociation constant by scintillation counting. The test is classed as cell membranes, Ovis aries. The method in brief:
as §1

Each structure is given as a SMILES string. The source made the active and inactive calls. The rule behind the calls is not given here.

Chain of D(2) dopamine receptor (Homo sapiens) (P14416 whole entry, canonical isoform): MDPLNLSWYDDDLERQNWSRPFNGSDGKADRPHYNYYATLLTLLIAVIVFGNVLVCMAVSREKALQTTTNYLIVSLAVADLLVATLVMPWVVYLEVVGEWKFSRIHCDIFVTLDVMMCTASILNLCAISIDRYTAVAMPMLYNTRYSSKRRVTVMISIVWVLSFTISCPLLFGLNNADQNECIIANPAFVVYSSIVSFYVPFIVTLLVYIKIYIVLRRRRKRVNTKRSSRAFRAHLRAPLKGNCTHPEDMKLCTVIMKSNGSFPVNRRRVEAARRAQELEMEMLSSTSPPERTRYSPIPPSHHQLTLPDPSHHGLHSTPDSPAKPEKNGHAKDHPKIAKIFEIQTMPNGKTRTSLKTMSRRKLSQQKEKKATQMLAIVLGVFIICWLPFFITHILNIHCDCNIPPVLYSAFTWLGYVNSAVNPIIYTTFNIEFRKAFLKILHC

Consider `CCCN(CCc1ccc(NC(=O)CCC(N)C(=O)NCCCCC(NC(=O)CCC(=O)NCCOCCOCCNC(=O)CCC(=O)NCCOCCOCCNC(=O)CCC(=O)NCCOCCOCCNC(=O)C(CCCCNC(=O)C(N)CCCCNC(=O)COc2ccc(-c3nc4c([nH]3)c(=O)n(CCC)c(=O)n4CCC)cc2)NC(C)=O)C(N)=O)cc1)C1CCc2c(O)cccc2C1` (centres undefined), for which, in test [1], the Activity stood at 78%. Further, the results for the inhibition constant (Ki) in [2], in [4] and in test [12] were 500 nM, 50 nM and 1.8 nM, respectively. The outcome in [3] and in test [7] was inactive. The result in test [5], in [6], in [8], in test [9], in test [10] and in test [11] was Active.
`CCCN(CCc1ccc(NC(=O)CCC(N)C(=O)NCCCCC(NC(=O)CCC(=O)NCCOCCOCCNC(=O)C(CCCCNC(=O)C(N)CCCCNC(=O)COc2ccc(-c3nc4c([nH]3)c(=O)n(CCC)c(=O)n4CCC)cc2)NC(C)=O)C(N)=O)cc1)C1CCc2c(O)cccc2C1` (centres undefined): the Activity in test [1] amounted to 87%. The Ki is 7000 nM in [2], 59 nM in test [4] and 1.1 nM in [12]. The result in test [3] and in test [7] was inactive. Besides, the result in [5], in test [6], in test [8], in test [9], in test [10] and in test [11] was Active.
